Reference: ChEMBL document CHEMBL3763128, “Synthesis and antibacterial evaluation of novel 4″-glycyl linked quinolyl-azithromycins with potent activity against macrolide-resistant pathogens” (2016)
Values after ≈ are worked out from the molar mass of the structure shown.

Assays:
Assay type in all cases: functional
[1] = system: Streptococcus pneumoniae; experiment: Antibacterial activity against erythromycin-susceptible Streptococcus pneumoniae by agar microdilution method
Outline: (§1)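 MIC by agar microdilution following NCCLS guidelines. Values in μg/mL. Only differences of more than one twofold dilution were treated as significant. Ery-S denotes erythromycin-susceptible strains.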

[2] = system: Staphylococcus aureus; experiment: Antibacterial activity against inducibly macrolide-lincosamide-streptogramin B resistant Staphylococcus aureus by agar microdilution method
Outline: (§2)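 Agar microdilution per NCCLS guidelines; MIC reported in μg/mL; differences treated as significant only when more than a factor of 2 (one dilution) apart.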

[3] = system: Staphylococcus aureus; experiment: Antibacterial activity against erythromycin-susceptible Staphylococcus aureus by agar microdilution method; outline: as §1
[4] = system: Staphylococcus aureus; experiment: Antibacterial activity against efflux mediated macrolide resistant Staphylococcus aureus by agar microdilution method; outline: as §2
[5] = system: Haemophilus influenzae; experiment: Antibacterial activity against Haemophilus influenzae by agar microdilution method; outline: as §1
[6] = system: Streptococcus pyogenes; experiment: Antibacterial activity against constitutive macrolide-lincosamide-streptogramin B resistant Streptococcus pyogenes by agar microdilution method; outline: as §2
[7] = system: Moraxella catarrhalis; experiment: Antibacterial activity against Moraxella catarrhalis by agar microdilution method; outline: as §1
[8] = system: Streptococcus pyogenes; experiment: Antibacterial activity against inducibly macrolide-lincosamide-streptogramin B resistant Streptococcus pyogenes by agar microdilution method; outline: as §2
[9] = system: Staphylococcus aureus; experiment: Antibacterial activity against constitutive macrolide-lincosamide-streptogramin B resistant Staphylococcus aureus by agar microdilution method; outline: as §2
[10] = system: Streptococcus pneumoniae; experiment: Antibacterial activity against efflux mediated macrolide resistant Streptococcus pneumoniae by agar microdilution method; outline: as §2
[11] = system: Streptococcus pyogenes; experiment: Antibacterial activity against erythromycin-susceptible Streptococcus pyogenes by agar microdilution method; outline: as §1
[12] = system: Streptococcus pyogenes; experiment: Antibacterial activity against efflux mediated macrolide resistant Streptococcus pyogenes by agar microdilution method; outline: as §2
[13] = system: Streptococcus pneumoniae; experiment: Antibacterial activity against constitutive macrolide-lincosamide-streptogramin B resistant Streptococcus pneumoniae by agar microdilution method; outline: as §2

SMILES | MIC [1] [µg/mL] | MIC [2] [µg/mL] | MIC [3] [µg/mL] | MIC [4] [µg/mL] | MIC [5] [µg/mL] | MIC [6] [µg/mL] | MIC [7] [µg/mL] | MIC [8] [µg/mL] | MIC [9] [µg/mL] | MIC [10] [µg/mL] | MIC [11] [µg/mL] | MIC [12] [µg/mL] | MIC [13] [µg/mL]
CC[C@@H]1OC(=O)[C@H](C)[C@@H](O[C@@H]2C[C@](C)(OC)[C@H](O)[C@@H](C)O2)[C@@H](C)[C@@H](O[C@@H]2O[C@H](C)C[C@H](N(C)C)[C@H]2O)[C@](C)(O)C[C@@H](C)CN(C)[C@H](C)[C@@H](O)[C@]1(C)O | ≤ 0.125 | > 64 | 1 (≈ 1.34 µM) | 32 (≈ 42.7 µM) | 1 (≈ 1.34 µM) | > 64 | 0.25 (≈ 0.334 µM) | > 64 | > 64 | 8 (≈ 10.7 µM) | ≤ 0.125 | 16 (≈ 21.4 µM) | > 64
CC[C@H]1OC(=O)[C@@H](C)[C@H](O[C@@H]2C[C@](C)(OC)[C@H](OC(=O)CNCCCNCCNc3cc4c(=O)c(C(=O)O)cn(C5CC5)c4cc3Cl)[C@@H](C)O2)[C@H](C)[C@H](O[C@H]2O[C@@H](C)C[C@@H](N(C)C)[C@@H]2O)[C@@](C)(O)C[C@H](C)CN(C)[C@@H](C)[C@H](O)[C@@]1(C)O | ≤ 0.125 | 0.25 (≈ 0.214 µM) | ≤ 0.125 | 0.25 (≈ 0.214 µM) | 0.5 (≈ 0.428 µM) | – | ≤ 0.125 | – | > 64 | – | ≤ 0.125 | – | –
CC[C@H]1OC(=O)[C@@H](C)[C@H](O[C@H]2C[C@@](C)(OC)[C@@H](OC(=O)CN)[C@H](C)O2)[C@@H](C)[C@H](O[C@H]2O[C@@H](C)C[C@@H](N(C)C)[C@@H]2O)[C@@](C)(O)C[C@H](C)CN(C)[C@@H](C)[C@@H]2OC(=O)O[C@@]12C | ≤ 0.125 | > 64 | 32 (≈ 38.5 µM) | > 64 | > 64 | > 64 | > 64 | 32 (≈ 38.5 µM) | > 64 | 32 (≈ 38.5 µM) | ≤ 0.125 | > 64 | > 64
CCC1OC(=O)[C@H](C)[C@@H](O[C@H]2C[C@@](C)(OC)[C@@H](OC(=O)CNCCSc3cnc4ccccc4n3)[C@H](C)O2)C(C)[C@@H](O[C@@H]2O[C@H](C)C[C@H](N(C)C)[C@H]2O)[C@](C)(O)C[C@@H](C)CN(C)[C@H](C)[C@@H](O)[C@]1(C)O (single isomer, unassigned) | ≤ 0.125 | 0.5 (≈ 0.503 µM) | 2 (≈ 2.01 µM) | 2 (≈ 2.01 µM) | 4 (≈ 4.02 µM) | 16 (≈ 16.1 µM) | 1 (≈ 1.01 µM) | 4 (≈ 4.02 µM) | > 64 | – | ≤ 0.125 | 0.25 (≈ 0.251 µM) | 16 (≈ 16.1 µM)
CCC1OC(=O)[C@H](C)[C@@H](O[C@H]2C[C@@](C)(OC)[C@@H](OC(=O)CNC(=O)CNC(=O)CSc3cnc4ccccc4n3)[C@H](C)O2)C(C)[C@@H](O[C@@H]2O[C@H](C)C[C@H](N(C)C)[C@H]2O)[C@](C)(O)C[C@@H](C)CN(C)[C@H](C)[C@@H](O)[C@]1(C)O (single isomer, unassigned) | ≤ 0.125 | 0.5 (≈ 0.469 µM) | 1 (≈ 0.939 µM) | 2 (≈ 1.88 µM) | 4 (≈ 3.75 µM) | 16 (≈ 15 µM) | 4 (≈ 3.75 µM) | 4 (≈ 3.75 µM) | > 64 | – | 0.25 (≈ 0.235 µM) | 0.25 (≈ 0.235 µM) | 16 (≈ 15 µM)
CCC1OC(=O)[C@H](C)[C@@H](O[C@H]2C[C@@](C)(OC)[C@@H](OC(=O)CNC(=O)CCNCCNc3cc4c(cc3F)c(=O)c(C(=O)O)cn4C3CC3)[C@H](C)O2)C(C)[C@@H](O[C@@H]2O[C@H](C)C[C@H](N(C)C)[C@H]2O)[C@](C)(O)C[C@@H](C)CN(C)[C@H](C)[C@@H](O)[C@]1(C)O (single isomer, unassigned) | ≤ 0.125 | 8 (≈ 6.86 µM) | 0.25 (≈ 0.215 µM) | 2 (≈ 1.72 µM) | 4 (≈ 3.43 µM) | 4 (≈ 3.43 µM) | 1 (≈ 0.858 µM) | 1 (≈ 0.858 µM) | > 64 | 1 (≈ 0.858 µM) | ≤ 0.125 | 2 (≈ 1.72 µM) | 4 (≈ 3.43 µM)
CCC1OC(=O)[C@H](C)[C@@H](O[C@H]2C[C@@](C)(OC)[C@@H](OC(=O)CNCCNC(=O)CSc3cnc4ccccc4n3)[C@H](C)O2)C(C)[C@@H](O[C@@H]2O[C@H](C)C[C@H](N(C)C)[C@H]2O)[C@](C)(O)C[C@@H](C)CN(C)[C@H](C)[C@@H](O)[C@]1(C)O (single isomer, unassigned) | ≤ 0.125 | 0.25 (≈ 0.238 µM) | 8 (≈ 7.61 µM) | 1 (≈ 0.951 µM) | 8 (≈ 7.61 µM) | 8 (≈ 7.61 µM) | 8 (≈ 7.61 µM) | 1 (≈ 0.951 µM) | > 64 | – | ≤ 0.125 | – | 8 (≈ 7.61 µM)
CCC1OC(=O)[C@H](C)[C@@H](O[C@H]2C[C@@](C)(OC)[C@@H](OC(=O)CNC(=O)CCNCCOCCNc3cc4c(=O)c(C(=O)O)cn(C5CC5)c4cc3Cl)[C@H](C)O2)C(C)[C@@H](O[C@@H]2O[C@H](C)C[C@H](N(C)C)[C@H]2O)[C@](C)(O)C[C@@H](C)CN(C)[C@H](C)[C@@H](O)[C@]1(C)O (single isomer, unassigned) | ≤ 0.125 | 2 (≈ 1.63 µM) | ≤ 0.125 | 1 (≈ 0.816 µM) | 2 (≈ 1.63 µM) | 2 (≈ 1.63 µM) | 0.5 (≈ 0.408 µM) | 0.5 (≈ 0.408 µM) | > 64 | 0.5 (≈ 0.408 µM) | ≤ 0.125 | 1 (≈ 0.816 µM) | 1 (≈ 0.816 µM)
CCC1OC(=O)[C@H](C)[C@@H](O[C@H]2C[C@@](C)(OC)[C@@H](OC(=O)CNC(=O)CCNCCOCCOCCNc3cc4c(cc3F)c(=O)c(C(=O)O)cn4C3CC3)[C@H](C)O2)C(C)[C@@H](O[C@@H]2O[C@H](C)C[C@H](N(C)C)[C@H]2O)[C@](C)(O)C[C@@H](C)CN(C)[C@H](C)[C@@H](O)[C@]1(C)O (single isomer, unassigned) | ≤ 0.125 | 32 (≈ 25.5 µM) | 0.5 (≈ 0.399 µM) | 16 (≈ 12.8 µM) | 8 (≈ 6.38 µM) | 32 (≈ 25.5 µM) | 2 (≈ 1.6 µM) | 4 (≈ 3.19 µM) | > 64 | 4 (≈ 3.19 µM) | ≤ 0.125 | 16 (≈ 12.8 µM) | 8 (≈ 6.38 µM)
CCC1OC(=O)[C@H](C)[C@@H](O[C@H]2C[C@@](C)(OC)[C@@H](OC(=O)CNCCCNCCNc3cc4c(cc3F)c(=O)c(C(=O)O)cn4C3CC3)[C@H](C)O2)C(C)[C@@H](O[C@@H]2O[C@H](C)C[C@H](N(C)C)[C@H]2O)[C@](C)(O)C[C@@H](C)CN(C)[C@H](C)[C@@H](O)[C@]1(C)O (single isomer, unassigned) | ≤ 0.125 | 1 (≈ 0.868 µM) | ≤ 0.125 | 0.5 (≈ 0.434 µM) | 1 (≈ 0.868 µM) | 1 (≈ 0.868 µM) | 0.25 (≈ 0.217 µM) | 0.25 (≈ 0.217 µM) | > 64 | – | ≤ 0.125 | 0.5 (≈ 0.434 µM) | 0.5 (≈ 0.434 µM)
CCC1OC(=O)[C@H](C)[C@@H](O[C@H]2C[C@@](C)(OC)[C@@H](OC(=O)CNC(=O)CSc3cnc4ccccc4n3)[C@H](C)O2)C(C)[C@@H](O[C@@H]2O[C@H](C)C[C@H](N(C)C)[C@H]2O)[C@](C)(O)C[C@@H](C)CN(C)[C@H](C)[C@@H](O)[C@]1(C)O (single isomer, unassigned) | ≤ 0.125 | 1 (≈ 0.992 µM) | 4 (≈ 3.97 µM) | 8 (≈ 7.93 µM) | 8 (≈ 7.93 µM) | 32 (≈ 31.7 µM) | 16 (≈ 15.9 µM) | 8 (≈ 7.93 µM) | > 64 | 0.25 (≈ 0.248 µM) | ≤ 0.125 | 0.5 (≈ 0.496 µM) | 16 (≈ 15.9 µM)
CCC1OC(=O)[C@H](C)[C@@H](O[C@H]2C[C@@](C)(OC)[C@@H](OC(=O)CNC(=O)CCNCCOCCNc3cc4c(cc3F)c(=O)c(C(=O)O)cn4C3CC3)[C@H](C)O2)C(C)[C@@H](O[C@@H]2O[C@H](C)C[C@H](N(C)C)[C@H]2O)[C@](C)(O)C[C@@H](C)CN(C)[C@H](C)[C@@H](O)[C@]1(C)O (single isomer, unassigned) | ≤ 0.125 | 4 (≈ 3.31 µM) | 0.25 (≈ 0.207 µM) | 4 (≈ 3.31 µM) | 4 (≈ 3.31 µM) | 16 (≈ 13.2 µM) | 1 (≈ 0.827 µM) | 4 (≈ 3.31 µM) | > 64 | 4 (≈ 3.31 µM) | ≤ 0.125 | 8 (≈ 6.61 µM) | 8 (≈ 6.61 µM)
CC[C@H]1OC(=O)[C@H](C)C(=O)[C@H](C)[C@@H](O[C@@H]2O[C@H](C)C[C@H](N(C)C)[C@H]2O)[C@](C)(OCC=Cc2cnc3ccccc3c2)C[C@@H](C)C(=O)[C@H](C)[C@H]2NC(=O)O[C@@]21C [CETHROMYCIN] | ≤ 0.125 | 0.25 (≈ 0.326 µM) | ≤ 0.125 | 0.25 (≈ 0.326 µM) | 1 (≈ 1.31 µM) | 1 (≈ 1.31 µM) | ≤ 0.125 | – | > 64 | – | ≤ 0.125 | – | –
O=C(O)c1cn(C2CC2)c2cc(N3CCNCC3)c(F)cc2c1=O [CIPROFLOXACIN] | ≤ 0.125 | – | ≤ 0.125 | – | ≤ 0.125 | 0.5 (≈ 1.51 µM) | ≤ 0.125 | 0.25 (≈ 0.754 µM) | – | 0.25 (≈ 0.754 µM) | 2 (≈ 6.04 µM) | ≤ 0.125 | 0.25 (≈ 0.754 µM)
CC[C@H]1OC(=O)[C@H](C)C(=O)[C@H](C)[C@@H](O[C@@H]2O[C@H](C)C[C@H](N(C)C)[C@H]2O)[C@](C)(OC)C[C@@H](C)C(=O)[C@H](C)[C@H]2N(CCCCn3cnc(-c4cccnc4)c3)C(=O)O[C@]12C [TELITHROMYCIN] | ≤ 0.125 | 0.5 (≈ 0.616 µM) | ≤ 0.125 | 0.25 (≈ 0.308 µM) | 1 (≈ 1.23 µM) | 8 (≈ 9.85 µM) | ≤ 0.125 | – | > 64 | 0.5 (≈ 0.616 µM) | ≤ 0.125 | 0.25 (≈ 0.308 µM) | –
